Results on 24 compounds are retold here after PubChem BioAssay.

A number with no mark means an inactive call. Records with an inconclusive call do not appear. The source made the active and inactive calls.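 The calls were made as follows, unless noted: active = viability at or below 27.92% in each of two runs, the all-compound median minus 4 SD; inconclusive = no clear call, values can overlap the other calls; inactive = the rest.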

Test [1] in a line: S. cerevisiae growth inhibition in permissive medium (OD615), pilot counter-assay for S. cerevisiae lifespan shortening project, permissive growth control (AID 705;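 active = growth inhibition above 25% in both replicates, a cutoff set 3 SD above the mean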). Particulars: OD615, 24 h, at 10 µM, hits give high values. The procedure, abridged:
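System: engineered DeaD yeast; Medium: permissive raffinose/galactose medium; Compound dosing: 10 µM single dose, 0.25% DMSO; Incubation: 4 h cell pre-growth, 24 h exposure at 30 °C; Technique: OD at 615 nm; Evaluation: growth inhibition from lowered OD615 after 24 h.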

A short description of test [2]: S. cerevisiae growth inhibition in restrictive medium, OD615, pilot screen, restrictive growth control, yeast lifespan reduction project (AID 706;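 active = growth inhibition above a set limit, 3 SD over mean compound inhibition, in both replicates, cut at about 43% in these data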;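 also: modified DeaD lifespan yeast strain shifted to restrictive glucose medium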). To be noted: OD615, 48 h, at 10 µM, hits give high values. The procedure, abridged:
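Material: modified S. cerevisiae; buffer or medium: CSMM-D glucose medium; doses: one concentration, 10 µM final, 0.25% DMSO; incubation: 48 h compound exposure at 30 °C; detection: optical density at 615 nm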

Test [3] is described as follows: doxorubicin toxicity protection in MRP-1 cells – H69AR cells, CellTiter-Glo, duplicate, MRP-1 activator project, pilot screen (AID 807;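 active = viability increase at or above a cutoff of the median across tested compounds plus 3 SD, cut at about 8.5% in these data, passing the limit was not always enough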;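 also: compound pretreatment 18-22 h then 72 h combined with doxorubicin; 0% = doxorubicin alone and 100% = vehicle without doxorubicin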). To be noted: H69AR viability with doxorubicin, CellTiter-Glo luminescence; at 10 µM; hits give high values.
A short description of test [4]: viability of HCT116 without oncogenic beta-catenin – human colon tumor cells, pilot screen (AID 823;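 active = cell viability at or below a set limit in both duplicate runs, the limit being the all-compound median minus 4 SD, cut at about 23% in these data, passing the limit was not always enough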;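 also: 0% = wells killed by 20 µM Hyamine and 100% = untreated DMSO cell wells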). Particulars: HCT116 beta-catenin knockout viability, CellTiter-Glo, 60 h; at 10 µM; hits give low values. Background: Cellular ATP, detected with luciferase, serves as a proxy for viable cell number.
Test [5] in a line: viability of PTEN-null HCT116 cells – cell-based, HCT116 clonal line, CellTiter-Glo, pilot screen (AID 824).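 Also: 0% = 20 µM Hyamine control and 100% = vehicle cell control.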 To be noted: HCT116 PTEN-deleted viability, 60 h, at 10 µM, hits give low values.
Test [6] is described as follows: RAM pathway blockade in budding yeast – dse1pr::URA3 reporter, 5-FOA selection, pilot screen (AID 869;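 active = inhibition over a set limit, the all-compound mean plus 3 SD, in both replicate runs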;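 also: 0% = DMSO wells with no growth and 100% = 10 µM 1-NA-PP1 with full growth; RAM network block rescues cells from 5-FOA so hits raise OD615 growth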). To be noted: S. cerevisiae dse1pr::URA3 5-FOA growth, OD615, 2 d; at 10 µM; hits give high values; strain carries analog-sensitive mutant Cbk1 kinase.
A short description of test [7]: RAM signaling pathway blockade in yeast – S. cerevisiae, Pdr1DBD-CYC8 efflux-inhibited sensitized strain, primary screen (AID 1298;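 active = RAM network inhibition above 8.4% in each of two replicates, 3 SD over the compound average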;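 also: 0% = DMSO untreated cells without growth and 100% = 10 µM 1-NA-PP1 full growth; higher means more yeast growth rescued from 5-FOA killing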). To be noted: S. cerevisiae cbk1-as DSE1-URA3 strain, 5-FOA growth OD615, 2 d; at 50 µM; hits give high values.

Regarding `CC1CCCN(Cc2nc3c(c(=O)n(C)c(=O)n3C)n2Cc2c(F)cccc2Cl)C1` (stereo not drawn), the growth inhibition in test [1] was -8.39%; in test [2], -6.31%. Also, in test [3], the viability increase is -4.6%. For the same compound, the viability in test [4] is 84.4%; in test [5], 80.2%. Besides, the inhibition in test [6] is 1.09%. Further, in test [7], the RAM network inhibition was 10.9%.

Regarding `COc1ccc(S(=O)(=O)N2CCN(C)CC2)cc1Br`, the growth inhibition in test [1] is -1.05%; in test [2], 9.22%. Further, the viability increase in test [3] is -2.75%. Further, the viability in test [4] was 95%; in test [5] it was 92%. Further, the inhibition in test [6] is 1.01%. The RAM network inhibition in test [7] was -0.01%.

Turning to `OC(COc1ccccc1Cl)CN1CCN(CC(O)COc2ccccc2Cl)CC1` (stereo not drawn), the growth inhibition in test [1] is 3.62%; in test [2] it was -11.8%. In addition, in test [3], the viability increase was -5.92%. Besides, the viability in test [4] is 73.3%; in test [5], 81.9%. For the same compound, the inhibition in test [6] was 0.495%. The RAM network inhibition in test [7] is 3.13%.

On to `O=C(C1CCCCN1S(=O)(=O)c1ccc(F)cc1)N1CCN(c2ccccc2F)CC1` (stereo not drawn), for which the figures for the growth inhibition in test [1] and in test [2] were -14.1% and -8.47%, respectively. Moreover, the viability increase in test [3] was -1.06%. Moreover, the viability in test [4] is 80.8%; in test [5] it was 82.9%. The inhibition in test [6] was -0.01%. In test [7], the RAM network inhibition is 1.9%.

With `COc1ccc(C2SCC(C(=O)O)N2C(C)=O)cc1OC` (stereo not drawn), the growth inhibition in test [1] is 0.095%; in test [2] it was 1.78%. Further, in test [3], the viability increase is 0.1%. Also, the viability is 96.5% in test [4] and 102% in test [5]. Further, the inhibition in test [6] is 1.33%. Further, the RAM network inhibition in test [7] is 7.78%.

On to `Nc1nonc1/C(=N/O)N1CCN(CCO)CC1`, for which the values for the growth inhibition in test [1] and in test [2] were 1.46% and -1.22%, respectively. Besides, in test [3], the viability increase was 0%. Besides, the viability in test [4] was 104%; in test [5], 100%. Also, the inhibition in test [6] was 1.46%. For the same compound, in test [7], the RAM network inhibition is 0.95%.

Regarding `COc1ccc(N2Cc3cccc(C(=O)N4CCN(C(=O)c5ccco5)CC4)c3C2=O)cc1`, the growth inhibition in test [1] is 3.88%; in test [2] it was 11.3%. The viability increase in test [3] is -1.86%. Further, the viability in test [4] was 99.3%; in test [5] it was 91%. The inhibition in test [6] was 2.62%. The RAM network inhibition in test [7] is 3.36%.

As for `CCOc1ccccc1Nc1nnc(C)c(=O)[nH]1`, the growth inhibition in test [1] was -5.5%; in test [2], 5.76%. Further, the viability increase in test [3] was -0.35%. Further, the viability in test [4] was 105%; in test [5], 99.3%. The inhibition in test [6] was 0.56%. For the same compound, the RAM network inhibition in test [7] is 3.65%.

Turning to `CCc1ccccc1N1CSC2=C(C#N)C(c3ccccc3F)CC(=O)N2C1` (stereo not drawn), the figures for the growth inhibition in test [1] and in test [2] were -2.74% and 35.3%, respectively. For the same compound, the viability increase in test [3] is -7.03%. Moreover, the results for the viability in test [4] and in test [5] were 78.8% and 76.5%, respectively. The inhibition in test [6] was 0.905%. The RAM network inhibition in test [7] is 4.09%.

For the compound `COCCNC(=O)COc1ccccc1Cl`, the growth inhibition in test [1] was -8.43%; in test [2] it was 0.04%. For the same compound, the viability increase in test [3] is -1.02%. Moreover, the values for the viability in test [4] and in test [5] were 95.4% and 93.8%, respectively. Moreover, the inhibition in test [6] is 0.815%. Moreover, the RAM network inhibition in test [7] was 1.81%.

Take `CCOC(=O)c1c(N)sc2c(O)c(Br)ccc12`: the growth inhibition is -26.9% in test [1] and -1.8% in test [2]. Moreover, in test [3], the viability increase is -0.49%. Also, the viability is 104% in test [4] and 107% in test [5]. Also, in test [6], the inhibition is 1.01%. In addition, the RAM network inhibition in test [7] is 5.24%.

Turning to `CCc1nnc(NC(=O)CSc2nc3c(c(=O)n2CC)SC(C)C3)s1` (stereo not drawn), the figures for the growth inhibition in test [1] and in test [2] were 3.12% and -4.29%, respectively. In addition, the viability increase in test [3] was -0.18%. Besides, the viability in test [4] was 99.2%; in test [5], 93.1%. In addition, in test [6], the inhibition was 3.99%. The RAM network inhibition in test [7] is 6.11%.

On to `COc1ccc(NC(=O)c2cc3ccccc3o2)cc1`, for which the growth inhibition is -7.97% in test [1] and 10.6% in test [2]. For the same compound, the viability increase in test [3] is -4.64%. In addition, the viability in test [4] was 86.6%; in test [5], 75.8%. Further, the inhibition in test [6] is 0.89%. In addition, the RAM network inhibition in test [7] is -1.4%.

For `O=C(c1ccc(NC2=NC3CS(=O)(=O)CC3S2)cc1)N1CCN(C(=O)c2ccco2)CC1` (stereo not drawn), the values for the growth inhibition in test [1] and in test [2] were -12.1% and -8.33%, respectively. For the same compound, the viability increase in test [3] is 0.69%. Further, the results for the viability in test [4] and in test [5] were 104% and 98.3%, respectively. Further, the inhibition in test [6] was 2.96%. The RAM network inhibition in test [7] was 4.06%.

For the compound `CCOC(=O)c1sc(NC(=O)c2ccc(Cl)s2)cc1C`, the results for the growth inhibition in test [1] and in test [2] were -0.47% and -4.72%, respectively. The viability increase in test [3] is 0.81%. The results for the viability in test [4] and in test [5] were 105% and 94.9%, respectively. Further, the inhibition in test [6] was 2.33%. The RAM network inhibition in test [7] was 5.22%.

As to `COCCn1c(=O)[nH]c2cc(C(=O)NCCN3CCN(c4ccccc4)CC3)ccc2c1=O`, the growth inhibition in test [1] was -5.1%; in test [2] it was 7.77%. Besides, the viability increase in test [3] was -0.22%. The values for the viability in test [4] and in test [5] were 92.5% and 93.2%, respectively. In addition, in test [6], the inhibition was 1.11%. Moreover, in test [7], the RAM network inhibition is 3.35%.

On to `CN(C)c1nc(N)nc(N(c2ccccc2)c2ccccc2)n1`, for which the figures for the growth inhibition in test [1] and in test [2] were -12.3% and -28.1%, respectively. Further, the viability increase in test [3] is -2.5%. Also, the viability in test [4] is 93.6%; in test [5] it was 90.8%. Moreover, the inhibition in test [6] was -0.635%. Further, the RAM network inhibition in test [7] was 2.96%.

`Cc1cc(C)cc(N(CC(=O)N2CCc3ccccc32)S(=O)(=O)c2c(C)noc2C)c1`: the growth inhibition in test [1] is -11.2%; in test [2] it was -5.73%. The viability increase in test [3] is -4.52%. In addition, the results for the viability in test [4] and in test [5] were 90.4% and 89.9%, respectively. The inhibition in test [6] is 2.83%. For the same compound, in test [7], the RAM network inhibition was 0.55%.

In the case of `Cn1c(Cn2c(=O)sc3ccccc32)nnc1SCC(=O)NCc1ccc(F)cc1`, the growth inhibition was -13.5% in test [1] and -17.4% in test [2]. In addition, the viability increase in test [3] is -1.09%. The viability is 104% in test [4] and 95% in test [5]. Further, the inhibition in test [6] is 3.3%. Besides, the RAM network inhibition in test [7] was 2.63%.

Turning to `CCOC(=O)C1CCCN(C(=O)c2ccc(CS(=O)(=O)c3ccc(C)cc3)o2)C1` (stereo not drawn), the growth inhibition in test [1] was -0.315%; in test [2], -6.29%. Further, the viability increase in test [3] is -2.78%. The viability in test [4] is 110%; in test [5], 101%. For the same compound, in test [6], the inhibition is 1.16%. In addition, the RAM network inhibition in test [7] was 3.23%.

In the case of `c1nc(N2CCNCC2)c2sc3nc(N4CCOCC4)c4c(c3c2n1)CCC4`, the values for the growth inhibition in test [1] and in test [2] were -0.055% and 6.55%, respectively. Besides, the viability increase in test [3] is -6.75%. Also, the values for the viability in test [4] and in test [5] were 2.54% (active) and 1.69% (active), respectively. In addition, the inhibition in test [6] was 2.3%. The RAM network inhibition in test [7] was 7.31%.

With `Cn1c(=O)oc2cc(S(=O)(=O)N3CCCC3)ccc21`, the growth inhibition in test [1] is 4.02%; in test [2], -7.37%. In addition, the viability increase in test [3] is -2.12%. Further, the results for the viability in test [4] and in test [5] were 102% and 97.2%, respectively. Moreover, in test [6], the inhibition is 0.645%. In addition, in test [7], the RAM network inhibition was 0.66%.

On to `CCOC(=O)C1C(=O)CC(C)(O)C(C(=O)OCC)C1c1ccco1` (stereo not drawn), for which the values for the growth inhibition in test [1] and in test [2] were -11% and -5.69%, respectively. Also, the viability increase in test [3] is -1.04%. The results for the viability in test [4] and in test [5] were 101% and 103%, respectively. Moreover, in test [6], the inhibition is 1.04%. For the same compound, in test [7], the RAM network inhibition was 2.45%.

For the compound `N#CC1=C2SCN(c3ccccc3)CN2C(=O)CC1c1c(Cl)cccc1Cl` (stereo not drawn), the growth inhibition in test [1] is -3.85%; in test [2] it was 18.9%. Besides, the viability increase in test [3] was -7.7%. Besides, the results for the viability in test [4] and in test [5] were 84.3% and 93%, respectively. Besides, in test [6], the inhibition was 1.14%. Further, the RAM network inhibition in test [7] was 4.42%.

Broadly, the viability is a read-out of living cells in per cent, often relative to untreated cells. Usually inhibition stands for the change of the read-out against control, counted positive when it falls.
